The list is not random: actives were taken first. Their share in the collection is about 6.4%.
Lung fibro prol = blocks proliferation of human lung fibroblasts; LL 47 human lung fibroblast viability, ATP luminescence; hits give low values; viability, % at 10 µM; 85,000 tested, 1.1% active;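 active means viability at or below 50% in the single dose screen; inactive means viability above 50%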;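 further: compound exposure lasted 72 h before the ATP readout; 100% = median luminescence of untreated cell-only wells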
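Material: human LL 47 lung fibroblast cells; quantity: 1,150 cells/well; medium: IMEM plus 15% FBS; doses: 0.1% DMSO in all compound wells; timing: overnight attachment after seeding, then 72 h compound exposure at 37 °C; detection: CellTiter-Glo luminescence; measure: % viability of median cell-only signal; controls: cell-only wells, no compound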
H69AR inhibit = growth inhibitors of human H69AR lung tumor cells; H69AR lung tumor viability, ATP luminescence, 72 h; hits give low values; viability, % at 10 µM; 85,000 tested, 6% active; AID 598;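 active means viability at or below 40%; inactive means viability above 40%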;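 further: multidrug resistant small cell line overexpressing MRP-1 efflux transporter; 100% = mean luminescence of untreated control wells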
tolC growth inh = E. coli tolC mutant growth inhibition; E. coli BW25113 tolC mutant growth, OD615; growth inhibition, % at 10 µM (by protocol); 65,000 tested, 2.2% active; AID 573;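 active means growth inhibition at or above a cutoff equal to the mean over every tested compound plus 3 SD, cut at about 60% in these data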;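 further: growth measured after 20 h incubation at 37 °C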
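test system = E. coli BW25113 ΔtolC::kan bacteria | medium = LB with kanamycin 50 µg/mL | signal = OD at 615 nm | schedule = 37 °C, 20 h exposure | evaluation = % inhibition of E. coli growth | compound dosing = one dose of 10 µM final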
HUVEC prolif 384 = blocks proliferation of human endothelial cells; HUVEC proliferation, CellTiter-Glo luminescence, 72 h; hits give low values; viability, % at 10 µM (by protocol); 86,000 tested, 1.1% active;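 active means viability at or below 30%; inactive means viability above 30%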;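 further: 100% = median luminescence of DMSO-only cell control wells on each plate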
Jurkat tox 60K = cytotoxicity toward Jurkat cells. Jurkat E6.1 viability, ATP luminescence, 48 h. AID 463. inhibition, % at 4 µM. 56,000 tested, 1.2% active;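 active means inhibition above the mean inhibition of all tested compounds plus 3 SD, cut at about 28% in these data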
E coli WT exp = blocks growth of wild type E. coli BW25113. 98,000 tested, 0.15% active. OD600 absorbance. growth inhibition, % at 100 µM;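 active means growth inhibition above about 50% at one test dose, limit read from the data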;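 further: growth measured after 20 h incubation at 37 °C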
* hit, by the source's call; . = not tested or not shown.

SMILES	Lung fibro prol	H69AR inhibit	tolC growth inh	HUVEC prolif 384	Jurkat tox 60K	E coli WT exp
CCOc1ccc(C(=O)N2CCCCCC2)cc1	98	97	-1	100	-1	8
O=C(CCN1Cc2ccccc2C1)c1ccc2c(c1)OCCO2	79	1.0*	3	98	-2	10
CC(O)CNc1nc2ccccc2n1-c1ncnc2sc3c(c12)CCC3 (centres undefined)	81	38*	16	53	-3	15
NC(=O)c1ccccc1N=Cc1ccccn1	.	.	-1	.	4	4
O=C(Nc1cc(Sc2ccccn2)cc([N+](=O)[O-])c1)c1ccc(Cl)cc1	.	.	.	.	.	-2
CCN(CC)CCNC(=O)Cn1nc(Cc2cccnc2)c2ccccc2c1=O	103	87	-11	93	0	-1
CCCCc1ccc(-c2ccc(Br)cc2)nc1	104	82	.	106	.	.
COC(=O)c1c(C)oc2c1cc(NS(=O)(=O)c1cccs1)c1ccccc12	86	20*	.	53	.	-3
CCC(=O)Oc1ccc(C(=O)Nc2ccc3c(c2)C(=O)N(C2CCCCC2)C3=O)cc1	93	5.3*	.	55	.	-12
CC(C)(C)NC(=O)CN(C(=O)CNS(=O)(=O)c1ccccc1)c1ccc2c(c1)OCCO2	99	87	.	98	.	7
Cc1ccc(NC(=O)N(Cc2ccc3c(c2)OCO3)Cc2cc3cc4c(cc3[nH]c2=O)OCCO4)cc1	89	85	13	81	8	-8
Cc1cc(C)n(-c2nc(SCCN(C)C)c3c4c(sc3n2)CCCC4)n1	3.0*	2.7*	.	2.3*	.	14
CC1(C)CC(=O)C2=C(C1)OC(N)=C(C#N)C2C#Cc1ccccc1 (centres undefined)	79	1.7*	-15	43	7	8
CCCCN=c1sc(C(=O)OC)cc(=O)n1CCCC	.	.	10	.	.	-9
CC(Oc1ccccc1Br)C(=O)N1CCc2ccccc21 (centres undefined)	98	105	69*	105	5	6
Cc1c(N(C)C(=O)c2ccco2)c(=O)n(-c2ccccc2)n1C	94	96	-12	100	-4	-2
COCC(=O)Nc1cc(C)c2c(=O)oc3ccccc3c2n1	96	84	8	88	-8	.
O=C(N/N=C/C(Br)=C/c1ccccc1)c1n[nH]c2c1CCC2	59	1.8*	.	30	.	-10
CCSc1nnc(NC(=O)C(C)(C(F)(F)F)C(F)(F)F)s1	100	88	6	84	.	-9
CC1(C)Cc2c(c(N3CCOCC3)nc3sc4c(=O)[nH]cnc4c23)CS1	93	43	7	65	.	-4
O=C(CNCCC1=CCCCC1)Nc1ccc(N2CCCCCC2)cc1	23*	0.2*	.	2.0*	.	40
COc1cc(C2CC(=O)c3c([nH]c(C(=O)OCCOC(C)C)c3C)C2)cc(OC)c1OC (centres undefined)	.	.	15	.	43*	2
COc1cc(OC)cc(-c2cc(NC(C)=O)n[nH]2)c1	97	83	0	89	-2	5
CCOC(=O)C1CCCN(c2nc3ccccc3nc2C(C#N)C(=O)OCCOC)C1 (centres undefined)	54	75	8	25*	.	-7
Cn1c(Cl)cnc1C1CC(=O)c2cc(Cl)ccc2O1 (centres undefined)	16*	0.2*	5	39	.	-3
SMILES	Lung fibro prol	H69AR inhibit	tolC growth inh	HUVEC prolif 384	Jurkat tox 60K	E coli WT exp
CO/N=C/C(=N\Nc1ccc(OC)cc1)C(=O)c1ccc(OC)cc1	85	24*	.	91	.	-5
COc1ccc(N2CCN(Cc3nc(N)nc(Nc4ccc(C)c(Cl)c4)n3)CC2)cc1	98	23*	32	64	-2	1
CCC(C)(C)n1nnnc1C(c1ccccc1)N1CCc2ccccc2C1 (centres undefined)	90	71	.	86	.	0
CC(C)C1O/C(=N/C(=O)Nc2ccc(Cl)c(Cl)c2)NC1=O (centres undefined)	88	11*	98*	55	-4	53*
O=C(NCc1ccco1)c1cc(S(=O)(=O)N2CCOCC2)c(Cl)cc1Cl	94	94	-8	101	5	-4
CC1(C)CC(=O)C=C(NCc2cccnc2)C1	103	108	-9	86	4	-5
COc1cc(C(=O)N2CCN(c3cc(Cl)ccc3Cl)CC2)cc(OC)c1OC	53	33*	19	43	61*	-9
CN1c2ccccc2C(C)(C)C12C=Cc1cc(O)ccc1O2 (centres undefined)	.	.	7	.	54*	6
CCOC(=O)N1CCN(C(=O)CSc2nc3ccccc3c(=O)n2-c2ccccc2)CC1	.	87	9	104	11	-4
COc1ccc(/C=N/n2cnc3c([nH]c4ccc(Br)cc43)c2=O)cc1CN1CCOCC1	8.7*	3.7*	.	23*	.	5
COc1cccc(Nc2cc(C)nc3ccccc23)c1	84	76	24	98	5	0

Screening results: PubChem, several laboratories
